UPR XBP1 act: activators of adaptive XBP1 UPR arm, primary screen, cell-based, CHO-XBP1 luciferase reporter, luminescence, uHTS; IRE1-XBP1 UPR activation; percent of tunicamycin response, DMSO as zero; activation, % at 20 µM; 330,000 compounds, 0.33% hits;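 active means versus positive control, 20 µM dose yields 30% or more activation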;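 further: 100% = tunicamycin at 10 µg/mL and 0% = DMSO only wells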
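Assay system: IRE1-XBP1 luciferase reporter CHO line. Input: 1000 cells/well. Buffer or medium: F12 with 10% serum. Doses: 20 µM, 1% DMSO. Times: overnight seeding at 37 °C, 6 h compound treatment at 37 °C. Technique: Steady-Glo luciferase glow luminescence, 10 min after reagent addition.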
UPR CHOP act: activators of apoptotic CHOP UPR arm, primary screen, cell-based, CHO-CHOP luciferase reporter, luminescence, uHTS | UPR activation; percent of tunicamycin response over DMSO baseline | AID 449763, 2010 | 330,000 compounds, 0.34% hits | activation, % at 10 µM;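 active means at 10 µM dose, activation of 40% or more, normalized to positive control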;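 further: 100% = tunicamycin at 10 µg/mL and 0% = DMSO alone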
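Test system: CHO-CHOP cells, stable luciferase reporter of PERK-eIF2a-CHOP signalling | Quantity: 500 CHO-CHOP cells per well | Buffer or medium: F12 plus 10% serum | Compound dosing: 10 µM single point, 0.5% DMSO | Schedule: 6 h compound treatment, 37 °C | Signal: Luciferase luminescence | Control set: Tunicamycin high control, DMSO low control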
ABHD5-PLIN5 inh: ABHD5-PLIN5 interaction inhibitors, primary screen, cell lysate, split luciferase complementation, luminescence; Perilipin-5 (Homo sapiens) + 1-acylglycerol-3-phosphate O-acyltransferase ABHD5 (Homo …; Split G. princeps luciferase complementation, 4 h; inhibition, % at 4 µM; 360,000 compounds, 0.78% hits;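 active means inhibition above the mean inhibition across every tested compound plus 3 SD, cut at about 22% in these data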;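 further: 0% = DMSO only wells and the 100% control is not disclosed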
Target sequence (Q00G26 whole entry, looked up): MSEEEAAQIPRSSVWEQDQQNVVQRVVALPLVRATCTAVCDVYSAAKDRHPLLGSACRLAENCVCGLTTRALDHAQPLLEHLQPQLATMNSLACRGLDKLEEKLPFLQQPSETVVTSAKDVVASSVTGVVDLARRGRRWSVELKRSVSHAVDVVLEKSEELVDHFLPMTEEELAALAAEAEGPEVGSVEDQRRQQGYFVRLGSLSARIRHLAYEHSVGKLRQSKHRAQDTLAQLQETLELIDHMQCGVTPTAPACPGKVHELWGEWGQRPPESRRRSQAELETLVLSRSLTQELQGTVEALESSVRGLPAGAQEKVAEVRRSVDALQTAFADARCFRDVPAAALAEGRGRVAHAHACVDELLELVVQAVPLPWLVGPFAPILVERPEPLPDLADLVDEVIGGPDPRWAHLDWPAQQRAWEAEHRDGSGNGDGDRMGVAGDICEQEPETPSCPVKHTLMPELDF
Target sequence (Q8WTS1 whole entry, looked up): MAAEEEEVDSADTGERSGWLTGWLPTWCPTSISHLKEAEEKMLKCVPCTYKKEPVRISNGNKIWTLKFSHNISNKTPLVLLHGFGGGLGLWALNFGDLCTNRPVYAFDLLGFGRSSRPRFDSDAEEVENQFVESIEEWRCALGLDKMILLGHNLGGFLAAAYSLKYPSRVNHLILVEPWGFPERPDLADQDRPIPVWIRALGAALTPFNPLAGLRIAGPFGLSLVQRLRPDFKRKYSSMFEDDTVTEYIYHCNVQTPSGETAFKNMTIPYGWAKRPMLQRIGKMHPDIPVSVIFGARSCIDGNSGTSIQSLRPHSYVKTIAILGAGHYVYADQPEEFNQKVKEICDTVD
Mdm2-MdmX inh: inhibitors of human Mdm2-MdmX association, primary screen, cell-based, luminescence, split luciferase, SaOS-2, uHTS | 330,000 compounds, 3% hits | inhibition, % at 8 µM | SaOS-2 split-luciferase Mdm2/MdmX complementation | AID 485346, 2010;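 active means inhibition of at least 50% at 8 µM in the primary screen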
Granule exo inh: LAMP-1 surface exposure blockers, TALL-104 cells – cell-based, flow cytometry, MLPCN library, primary screen | TALL-104 LAMP-1 surface exposure; cells stimulated with thapsigargin and PMA | inhibition, % at 10 µM | 360,000 compounds, 0.66% hits;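 active means inhibition above about 55%, limit read from the data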
Numbers without * were called inactive. Hits are enriched below; roughly 4% of the tested compounds scored in any of these assays.

`CCC[C@@H](CN1CCC[C@H]1CN1C(N)=NC[C@H]1CC(C)C)N1C[C@@H](Cc2ccccc2)N(CCc2ccc(Cl)c(Cl)c2)C1=N` gave UPR XBP1 act -1.3, UPR CHOP act 2.9, ABHD5-PLIN5 inh 22.9*, Mdm2-MdmX inh -38.9 and Granule exo inh -0.1.
For CCC1(CC)NC(=O)N(CC(=O)N2N=C(c3ccc(Cl)cc3)CC2c2ccco2)C1=O (centres undefined) the results were UPR XBP1 act 2.9, UPR CHOP act 1.1, ABHD5-PLIN5 inh 22.1*, Mdm2-MdmX inh 21.5 and Granule exo inh -3.5.
For COC(=O)c1ccc2c(c1)NC(=O)C(N1CCOCC1)S2 (centres undefined) the results were UPR XBP1 act 1.3, UPR CHOP act -0.3, ABHD5-PLIN5 inh 4.4, Mdm2-MdmX inh 4.7 and Granule exo inh -0.2.
For Cc1[nH][nH]c(=O)c1C(c1ccc([N+](=O)[O-])cc1)c1c(C)[nH][nH]c1=O the results were UPR XBP1 act -1.4, UPR CHOP act 0.9, ABHD5-PLIN5 inh 6.9, Mdm2-MdmX inh 10.1 and Granule exo inh -5.2.
Cc1nc(SCC(=O)c2ccccc2)c(C#N)c(-c2ccco2)c1C(=O)NCc1ccco1 was read as UPR XBP1 act -4.3, UPR CHOP act 2.8, ABHD5-PLIN5 inh 37.5*, Mdm2-MdmX inh 34.0 and Granule exo inh 28.2.
For Cc1cc(C)c(O)c(-c2cc(C(=O)NCCc3ccc(S(N)(=O)=O)cc3)[nH]n2)c1 the results were UPR XBP1 act -1.8, UPR CHOP act -0.2, ABHD5-PLIN5 inh 8.1, Mdm2-MdmX inh 23.3 and Granule exo inh 63.2*.
O=C(CCCc1ccccc1)NC1CCSC1=O (centres undefined) was read as UPR XBP1 act -0.4, UPR CHOP act 0.5, ABHD5-PLIN5 inh 11.3, Mdm2-MdmX inh 10.9 and Granule exo inh 1.6.
`CN(C)c1ccc(/C=C(/C#N)C(=O)Nc2nc3c(s2)CCN(Cc2ccccc2)C3)cc1` gave ABHD5-PLIN5 inh 5.7 and Granule exo inh 9.2.
Screening CCC[C@@H](CN1CCC[C@H]1CN1C(N)=NC[C@@H]1Cc1ccccc1)N1C[C@@H]([C@H](C)CC)N(CCCC2CCCC2)C1=N returned UPR XBP1 act -3.1, UPR CHOP act 2.0, ABHD5-PLIN5 inh 31.9*, Mdm2-MdmX inh 25.3 and Granule exo inh 21.3.
For O=C(N/N=C/c1ccccn1)c1ccc(NC(=O)c2ccccc2Cl)cc1 the results were UPR XBP1 act 0.6, UPR CHOP act 1.7, ABHD5-PLIN5 inh -0.8, Mdm2-MdmX inh 20.1 and Granule exo inh -7.8.
Screening CC(/C=C1\SC(=Nc2cccnc2)NC1=O)=C\c1ccccc1 returned UPR XBP1 act 4.0, UPR CHOP act 1.0, ABHD5-PLIN5 inh 5.4, Mdm2-MdmX inh 25.3 and Granule exo inh 57.0*.
Screening CC[C@@H](C)[C@@H]1CN([C@@H](C)CN2CCC[C@H]2CN2C(N)=NC[C@H]2CC(C)C)C(=N)N1CCc1ccc(Cl)c(Cl)c1 returned UPR XBP1 act 0.9, UPR CHOP act -0.5, ABHD5-PLIN5 inh 29.6*, Mdm2-MdmX inh -2.4 and Granule exo inh -2.9.
Screening CCCCNC(=S)NNC(=O)C1=NN(c2cc(C)ccc2C)C(=O)CC1 returned UPR XBP1 act -3.0, UPR CHOP act 1.1, ABHD5-PLIN5 inh 0.2, Mdm2-MdmX inh -8.3 and Granule exo inh -11.7.
For COc1ccc(C(C[N+](=O)[O-])C2(c3ccc(OC)c(OC)c3)C(=O)c3ccccc3C2=O)cc1 (centres undefined) the results were ABHD5-PLIN5 inh 83.8* and Granule exo inh 50.3.
For CN(C)CC(=O)N1c2ccccc2Sc2ccc(Cl)cc21 the results were UPR XBP1 act 1.0, UPR CHOP act -1.4, ABHD5-PLIN5 inh 4.9, Mdm2-MdmX inh 10.9 and Granule exo inh 1.6.
O=C(O)c1ccccc1NC(c1ccccc1)c1ccc2cccnc2c1O (centres undefined) was read as ABHD5-PLIN5 inh 16.8 and Granule exo inh 3.8.
COc1ccc(CN2CCN(CC=C(C)C)C(CCO)C2)cc1Cn1cncn1 (centres undefined) was read as UPR XBP1 act -1.4, UPR CHOP act -0.4, ABHD5-PLIN5 inh 0.0, Mdm2-MdmX inh 5.7 and Granule exo inh -1.8.
CC(C)[C@@H]1CN=C(N)N1C[C@@H]1CCCN1C[C@H](C)N1C[C@@H](Cc2ccccc2)N(CCc2ccc(Cl)c(Cl)c2)C1=N was read as UPR XBP1 act -3.2, UPR CHOP act 2.6, ABHD5-PLIN5 inh 18.8, Mdm2-MdmX inh 10.7 and Granule exo inh 2.1.
Screening CCc1ccc(S(=O)(=O)/N=C2/C=C(Sc3ncn[nH]3)C(=O)c3ccccc32)cc1 returned ABHD5-PLIN5 inh 32.3* and Granule exo inh 97.7*.
For NC(=S)N/N=C/c1ccc(-c2ccccc2)o1 the results were UPR XBP1 act -0.2, UPR CHOP act 2.9, ABHD5-PLIN5 inh -1.5, Mdm2-MdmX inh 4.5 and Granule exo inh 91.0*.
`CCCCc1ccc(NC(=O)c2c(C)noc2C)cc1` gave UPR XBP1 act 4.4, UPR CHOP act 2.2, ABHD5-PLIN5 inh -6.1, Mdm2-MdmX inh -4.9 and Granule exo inh -3.2.
For c1ccc2c(c1)NC(c1ccncc1)n1c-2nc2ccccc21 (centres undefined) the results were UPR XBP1 act 1.4, UPR CHOP act 2.1, ABHD5-PLIN5 inh 9.1, Mdm2-MdmX inh -3.8 and Granule exo inh -1.2.
Screening Cc1cccc(C)c1NC(=O)CN(C)C(=O)c1ccccc1SCC(=O)N1CCCC1 returned UPR XBP1 act -2.5, UPR CHOP act -1.3, ABHD5-PLIN5 inh -12.0, Mdm2-MdmX inh 11.2 and Granule exo inh -2.5.
Screening O=C1CC(c2ccccc2)c2ccc(O)cc2O1 (centres undefined) returned UPR XBP1 act 1.0, UPR CHOP act -1.3, ABHD5-PLIN5 inh -1.3, Mdm2-MdmX inh 7.5 and Granule exo inh 5.1.
For CCCS(=O)(=O)c1nnnn1-c1cccc(OC)c1 the results were ABHD5-PLIN5 inh 42.8* and Granule exo inh 19.4.
Cc1cc(N2C(=O)C=CC2=O)c([N+](=O)[O-])cc1C was read as UPR XBP1 act -6.9, UPR CHOP act 4.9, ABHD5-PLIN5 inh 33.0*, Mdm2-MdmX inh -10.0 and Granule exo inh 10.2.
`CC(C)CC1Nc2ncnc(N3CCOCC3)c2N(Cc2ccc(Br)cc2)C1=O` (centres undefined) gave UPR XBP1 act 1.8, UPR CHOP act 0.5, ABHD5-PLIN5 inh 4.0, Mdm2-MdmX inh 8.1 and Granule exo inh -1.0.
COc1c(O)cc2c(c1O)[C@@H]1O[C@H](CO)[C@@H](O)[C@H](O)[C@H]1OC2=O was read as UPR XBP1 act -6.9, UPR CHOP act 0.5, ABHD5-PLIN5 inh 3.8, Mdm2-MdmX inh -17.6 and Granule exo inh 14.0.

Compound activity: PubChem BioAssay, several laboratories
